# From ChEMBL document CHEMBL1143907, “Synthesis, nicotinic acetylcholine receptor binding, and pharmacological properties of 3'-(substituted phenyl)deschloroepibatidine analogs” (Bioorg Med Chem, 2008)
# Tests used:
# [1] = target: Neuronal acetylcholine receptor subunit alpha-7 (Rattus norvegicus, UniProt Q05941); assay: Displacement of [125I]iodoMLA from alpha-7 nAChR in rat cerebral cortex; assay type: tissue-based
# Mus musculus [2] = assay: Antinociceptive activity in acute pain mouse model at 10 mg/kg, sc by tail flick method; assay type: functional; conditions: route subcutaneous
# Procedure, shortened: (§1)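 Mice, tail-flick assay: heat lamp aimed at the tail, with latency to flick recorded. Each mouse's baseline (2–4 s) was taken before treatment, and test latency was taken after sc dosing. Response was expressed as %MPE = [(test−control)/(maximum latency−control)×100]. ED50 values are reported with confidence limits, or as percent effect at the individual dose.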
# [3] = target: Neuronal acetylcholine receptor; alpha4/beta2 (Rattus norvegicus, UniProt P09483+P12390); assay: Displacement of [3H]epibatidine from alpha-4-beta-2 nAChR in rat cerebral cortex; assay type: tissue-based
# Mus musculus [4] = assay: Effect on rectal temperature in mouse at 1000 […], sc; assay type: functional; conditions: route subcutaneous
# Procedure, shortened: (§2)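 Rectal temperature was read with a thermistor probe inserted 24 mm, just before and at several times after sc saline or analog. The pre/post difference was calculated per mouse. Laboratory ambient temperature was 21–24 °C.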
# Mus musculus [5] = assay: […] in mouse assessed as inhibition of nicotin induced hypothermia at 10 mg/kg, sc; assay type: functional; set-up: scale not given: the % may be the effect or the level left; conditions: route subcutaneous
# Mus musculus [6] = assay: Inhibition of nicotine-induced antinociception in acute pain mouse model at 100 ug/kg, sc by hot plate method; assay type: functional; set-up: scale not given: the % may be the effect or the level left
# Mus musculus [7] = assay: Antinociceptive activity in acute pain mouse model at 10 mg/kg, sc by hot plate method; assay type: functional; conditions: route subcutaneous
# Procedure, shortened: (§3)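 Mice were placed in a 10-cm glass cylinder on a hot plate held at 55.0 °C. Two control latencies, at least 10 min apart, were taken per mouse (normal 8–12 s). The endpoint was a jump or paw lick, and animals were tested 5 min after sc injection. Response was expressed as %MPE from test, control and maximum latencies. ED50 values are given with confidence limits, or as percent effect at a dose.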
# Mus musculus [8] = assay: Inhibition of nicotine-induced antinociception in sc dosed acute pain mouse model by tail flick method; assay type: functional
# Mus musculus [9] = assay: Effect on locomotor activity in sc dosed mouse assessed as spontaneous activity; assay type: functional
# Procedure, shortened: (§4)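 Mice were placed in individual photocell activity cages 5 min after sc saline (0.9%) or analog. Photobeam interruptions (two banks of eight cells) were counted over the next 10 min. Data are the number of interruptions, and ED50 is reported with confidence limits or as percent effect at a dose.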
# Mus musculus [10] = assay: Inhibition of nicotine-induced antinociception in acute pain mouse model at 10 ug/kg, sc by hot plate method; assay type: functional; set-up: scale not given: the % may be the effect or the level left
# Mus musculus [11] = assay: Inhibition of nicotine-induced antinociception in acute pain mouse model at 10 ug/kg, sc by tail flick method; assay type: functional; set-up: scale not given: the % may be the effect or the level left
# [12] = target: Neuronal acetylcholine receptor subunit alpha-7 (Rattus norvegicus) (UniProt Q05941); assay: Displacement of [125I]iodoMLA from alpha-7 nAChR in rat cerebral cortex at 50 nM; assay type: tissue-based
# Mus musculus [13] = assay: Inhibition of nicotine-induced antinociception in acute pain mouse model at 1000 ug/kg, sc by hot plate method; assay type: functional; set-up: scale not given: the % may be the effect or the level left
# Mus musculus [14] = assay: Agonist activity in sc dosed mouse assessed as induction of hypothermia
# Mus musculus [15] = assay: Inhibition of nicotine-induced antinociception in sc dosed acute pain mouse model by hot plate method; assay type: functional
# Mus musculus [16] = assay: Effect on rectal temperature in mouse at 10 mg/kg, sc; assay type: functional; conditions: route subcutaneous; procedure, shortened: as §2
# Mus musculus [17] = assay: Antinociceptive activity in acute pain mouse model at 20 mg/kg, sc by tail flick method; assay type: functional; conditions: route subcutaneous; procedure, shortened: as §1
# Mus musculus [18] = assay: Antinociceptive activity in acute pain mouse model at 20 mg/kg, sc by hot plate method; assay type: functional; conditions: route subcutaneous; procedure, shortened: as §3
# Mus musculus [19] = assay: Effect on rectal temperature in mouse at 2000 […], sc; assay type: functional; conditions: route subcutaneous; procedure, shortened: as §2
# Mus musculus [20] = assay: […] in mouse assessed as inhibition of nicotin induced hypothermia at 20 mg/kg, sc; assay type: functional; set-up: scale not given: the % may be the effect or the level left; conditions: route subcutaneous
# Mus musculus [21] = assay: Effect on rectal temperature in mouse at 100 […], sc; assay type: functional; conditions: route subcutaneous; procedure, shortened: as §2
# Mus musculus [22] = assay: Antinociceptive activity in sc dosed in acute pain mouse model by hot plate method; assay type: functional; procedure, shortened: as §3
# Mus musculus [23] = assay: Antinociceptive activity in sc dosed acute pain mouse model by tail flick method; assay type: functional; procedure, shortened: as §1
# Mus musculus [24] = assay: Effect on rectal temperature in mouse at 5000 […], sc; assay type: functional; conditions: route subcutaneous; procedure, shortened: as §2
# Mus musculus [25] = assay: Effect on locomotor activity in mouse assessed as spontaneous activity at 10 mg/kg, sc; assay type: functional; conditions: route subcutaneous; procedure, shortened: as §4
# Mus musculus [26] = assay: Effect on rectal temperature in mouse at 20 mg/kg, sc; assay type: functional; conditions: route subcutaneous; procedure, shortened: as §2
# Mus musculus [27] = assay: Inhibition of nicotine-induced antinociception in acute pain mouse model at 2000 ug/kg, sc by hot plate method; assay type: functional; set-up: scale not given: the % may be the effect or the level left
# Mus musculus [28] = assay: Effect on rectal temperature in mouse at 500 […], sc; assay type: functional; conditions: route subcutaneous; procedure, shortened: as §2
# Mus musculus [29] = assay: Antinociceptive activity in acute pain mouse model at 15 mg/kg, sc by hot plate method; assay type: functional; conditions: route subcutaneous; procedure, shortened: as §3
# Mus musculus [30] = assay: Effect on rectal temperature in mouse at 10000 µg/kg, sc; conditions: route subcutaneous
# Sequence of Neuronal acetylcholine receptor; alpha4/beta2 (P09483 whole entry): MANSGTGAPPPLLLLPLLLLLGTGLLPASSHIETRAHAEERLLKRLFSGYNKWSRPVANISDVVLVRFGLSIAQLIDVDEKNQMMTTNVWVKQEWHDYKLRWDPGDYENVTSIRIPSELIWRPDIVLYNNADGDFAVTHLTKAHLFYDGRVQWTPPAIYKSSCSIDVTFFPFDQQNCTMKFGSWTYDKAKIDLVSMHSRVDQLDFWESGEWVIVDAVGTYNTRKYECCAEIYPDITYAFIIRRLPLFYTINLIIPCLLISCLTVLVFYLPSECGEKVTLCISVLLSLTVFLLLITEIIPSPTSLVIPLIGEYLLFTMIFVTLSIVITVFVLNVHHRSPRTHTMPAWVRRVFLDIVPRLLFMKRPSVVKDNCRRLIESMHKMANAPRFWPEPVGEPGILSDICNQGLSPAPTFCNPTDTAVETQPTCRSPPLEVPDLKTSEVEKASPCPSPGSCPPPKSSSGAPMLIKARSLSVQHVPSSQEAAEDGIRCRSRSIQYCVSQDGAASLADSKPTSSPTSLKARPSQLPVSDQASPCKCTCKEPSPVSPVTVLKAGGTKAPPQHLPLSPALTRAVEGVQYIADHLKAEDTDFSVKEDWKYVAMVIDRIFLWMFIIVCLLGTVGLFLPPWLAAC
# Sequence of Neuronal acetylcholine receptor; alpha4/beta2 (P12390 whole entry): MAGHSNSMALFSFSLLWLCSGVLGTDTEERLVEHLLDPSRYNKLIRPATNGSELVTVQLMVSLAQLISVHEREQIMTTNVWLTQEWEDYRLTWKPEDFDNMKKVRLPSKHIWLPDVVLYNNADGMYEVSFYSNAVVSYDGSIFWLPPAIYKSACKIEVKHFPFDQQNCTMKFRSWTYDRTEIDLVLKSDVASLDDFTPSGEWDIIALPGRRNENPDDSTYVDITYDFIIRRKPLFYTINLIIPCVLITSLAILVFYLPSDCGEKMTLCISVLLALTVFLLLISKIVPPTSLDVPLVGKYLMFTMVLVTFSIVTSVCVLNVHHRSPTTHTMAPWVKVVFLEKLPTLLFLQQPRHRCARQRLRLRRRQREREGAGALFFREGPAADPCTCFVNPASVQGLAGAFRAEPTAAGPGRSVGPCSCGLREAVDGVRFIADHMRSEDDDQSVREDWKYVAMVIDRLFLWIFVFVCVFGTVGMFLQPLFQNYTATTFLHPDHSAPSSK
# Sequence of Neuronal acetylcholine receptor subunit alpha-7 (Q05941 whole entry): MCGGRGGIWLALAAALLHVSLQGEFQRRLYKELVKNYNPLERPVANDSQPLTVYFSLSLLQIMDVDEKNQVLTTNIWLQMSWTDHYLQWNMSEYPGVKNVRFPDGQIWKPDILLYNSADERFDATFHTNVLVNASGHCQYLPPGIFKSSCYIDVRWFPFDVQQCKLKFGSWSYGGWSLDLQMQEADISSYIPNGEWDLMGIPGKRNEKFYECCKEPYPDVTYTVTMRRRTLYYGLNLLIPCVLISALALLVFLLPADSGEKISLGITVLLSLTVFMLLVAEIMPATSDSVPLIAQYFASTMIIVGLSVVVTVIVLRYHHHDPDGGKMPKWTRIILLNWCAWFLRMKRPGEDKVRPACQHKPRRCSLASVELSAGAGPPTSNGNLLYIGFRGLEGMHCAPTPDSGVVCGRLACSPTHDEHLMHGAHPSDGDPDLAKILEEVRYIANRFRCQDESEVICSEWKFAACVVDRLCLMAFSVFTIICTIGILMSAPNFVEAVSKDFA
# Sequence of Neuronal acetylcholine receptor subunit alpha-7 (Rattus norvegicus) (Q05941 whole entry): as above
Structure (SMILES),Ki [1],Activity (Mus musculus [2]),Ki [3],Activity (Mus musculus [4]),Activity (Mus musculus [7]),AD50 (Mus musculus [8]),ED50 (Mus musculus [9]),ED50 (Mus musculus [14]),AD50 (Mus musculus [15]),other results
Fc1ccc(-c2cncc(C3CC4CCC3N4)c2)cc1 (configuration not stated),> 2000 nM,3%,0.15 nM,0%,13%,13 µg/kg,3000 µg/kg,–,–,Activity (Mus musculus [5]): -1.6%; Activity (Mus musculus [6]): 10%
Clc1ccc(-c2cncc(C3CC4CCC3N4)c2)cc1 (configuration not stated),> 2000 nM,1%,0.21 nM,5%,11%,–,10500 µg/kg,–,–,Activity (Mus musculus [10]): 0%; Activity (Mus musculus [11]): 0%; Activity (Mus musculus [5]): 2%
Cl.Cl.c1ccc(-c2cncc(C3CC4CCC3N4)c2)cc1 (racemic),–,6%,0.5 nM,0%,30%,300 µg/kg,500 µg/kg,1500 µg/kg,–,Activity [12]: 7%; Activity (Mus musculus [13]): 10%
Cl.Cl.Fc1cccc(-c2cncc(C3CC4CCC3N4)c2)c1 (racemic),> 2000 nM,2%,0.2 nM,–,8%,3.1 µg/kg,5000 µg/kg,–,3000 µg/kg,Activity (Mus musculus [5]): 0%; Activity (Mus musculus [16]): 0%
Cl.Cl.O=[N+]([O-])c1cccc(-c2cncc(C3CC4CCC3N4)c2)c1 (racemic),> 2000 nM,–,0.17 nM,–,–,–,2500 µg/kg,37600 µg/kg,–,Activity (Mus musculus [17]): 5%; Activity (Mus musculus [18]): 21%; Activity (Mus musculus [19]): 0%
Cl.Cl.Cl.Clc1cccc(-c2cncc(C3CC4CCC3N4)c2)c1 (racemic),> 2000 nM,–,0.17 nM,0%,–,0.01 µg/kg,3800 µg/kg,–,–,Activity (Mus musculus [17]): 1%; Activity (Mus musculus [18]): 10%; Activity (Mus musculus [13]): 0%; Activity (Mus musculus [20]): 0%
Cl.Cl.O=[N+]([O-])c1ccc(-c2cncc(C3CC4CCC3N4)c2)cc1 (racemic),> 2000 nM,1%,0.34 nM,–,26%,47 µg/kg,660 µg/kg,2900 µg/kg,–,Activity (Mus musculus [21]): 0%; Activity (Mus musculus [6]): 10%
COc1cccc(-c2cncc(C3CC4CCC3N4)c2)c1.Cl.Cl (racemic),> 2000 nM,1%,–,–,20%,–,2900 µg/kg,–,–,Activity (Mus musculus [10]): 0%; Activity (Mus musculus [11]): 0%; Activity (Mus musculus [5]): 0%; Activity (Mus musculus [16]): 0%
Cl.Fc1ncc(C2CC3CCC2N3)cc1-c1cccc(Cl)c1 (racemic),–,–,0.073 nM,0%,14%,12 µg/kg,–,–,450 µg/kg,–
Cl.Nc1cccc(-c2cncc(C3CC4CCC3N4)c2)c1 (racemic),> 2000 nM,–,1.16 nM,–,–,–,1500 µg/kg,3800 µg/kg,–,ED50 (Mus musculus [22]): 650 µg/kg; ED50 (Mus musculus [23]): 6 µg/kg
Cl.Nc1ccc(-c2cc(C3CC4CCC3N4)cnc2F)cc1 (racemic),–,–,0.095 nM,–,10%,5 µg/kg,–,–,1800 µg/kg,Activity (Mus musculus [24]): 0%
Cl.Fc1ccc(-c2cc(C3CC4CCC3N4)cnc2F)cc1 (racemic),–,–,0.029 nM,–,15%,0.5 µg/kg,–,–,230 µg/kg,Activity (Mus musculus [21]): 0%
Cl.Nc1ccc(-c2cncc(C3CC4CCC3N4)c2)cc1 (racemic),> 2000 nM,6%,0.34 nM,–,10%,1 µg/kg,–,–,–,Activity (Mus musculus [25]): 15%; Activity (Mus musculus [5]): 0%; Activity (Mus musculus [26]): 0%; Activity (Mus musculus [27]): 45%
Cl.O=[N+]([O-])c1cccc(-c2cc(C3CC4CCC3N4)cnc2F)c1 (racemic),–,–,0.053 nM,–,20%,0.2 µg/kg,–,–,130 µg/kg,Activity (Mus musculus [28]): 5%
COc1cccc(-c2cc(C3CC4CCC3N4)cnc2F)c1.Cl (racemic),–,–,–,–,8%,8 µg/kg,–,–,2000 µg/kg,–
Cl.Fc1ncc(C2CC3CCC2N3)cc1-c1ccc(Cl)cc1 (racemic),–,–,0.044 nM,0%,7%,0.3 µg/kg,–,–,260 µg/kg,Activity (Mus musculus [25]): 5%
Cl.Fc1ncc(C2CC3CCC2N3)cc1-c1ccccc1 (racemic),> 2000 nM,–,–,–,–,500 µg/kg,–,–,1200 µg/kg,Activity (Mus musculus [29]): 4%
Cl.O=[N+]([O-])c1ccc(-c2cc(C3CC4CCC3N4)cnc2F)cc1 (racemic),–,–,0.009 nM,0%,10%,3 µg/kg,–,3500 µg/kg,120 µg/kg,–
Cl.Fc1cccc(-c2cc(C3CC4CCC3N4)cnc2F)c1 (racemic),–,–,0.087 nM,0%,–,5 µg/kg,–,–,–,Activity (Mus musculus [13]): 2%
Cl.Nc1cccc(-c2cc(C3CC4CCC3N4)cnc2F)c1 (racemic),–,–,–,–,4%,9 µg/kg,–,–,820 µg/kg,Activity (Mus musculus [24]): 5%
Clc1ccc(C2CC3CCC2N3)cn1 (racemic) [EPIBATIDINE],–,–,–,–,–,–,1 µg/kg,4 µg/kg,–,ED50 (Mus musculus [22]): 4 µg/kg; ED50 (Mus musculus [23]): 6 µg/kg
c1cncc(C2CC3CCC2N3)c1 (configuration not stated) [DESCHLOROEPIBATIDINE],–,–,–,–,–,–,–,–,–,ED50 (Mus musculus [23]): 2 µg/kg
CN1CCC[C@@H]1c1cccnc1 [R-NICOTINE],–,–,–,–,–,–,500 µg/kg,1000 µg/kg,–,ED50 (Mus musculus [22]): 650 µg/kg; ED50 (Mus musculus [23]): 1300 µg/kg
c1cnc2cc3c(cc2n1)[C@@H]1CNC[C@H]3C1 [VARENICLINE],–,11%,–,–,10%,0.2 µg/kg,2100 µg/kg,2800 µg/kg,470 µg/kg,Activity (Mus musculus [30]): 0%
